Data from ChEMBL document CHEMBL1126975 (J Med Chem, 1993).

What was measured:
[1] = biological target: T1, Amine oxidase [flavin-containing] B (Rattus norvegicus, UniProt P19643); assay: Compound was evaluated for the reversibility test for the percentage inhibition of MAO B at 6.25 nM before the test at 12.5 nM
T1 sequence (P19643 whole entry): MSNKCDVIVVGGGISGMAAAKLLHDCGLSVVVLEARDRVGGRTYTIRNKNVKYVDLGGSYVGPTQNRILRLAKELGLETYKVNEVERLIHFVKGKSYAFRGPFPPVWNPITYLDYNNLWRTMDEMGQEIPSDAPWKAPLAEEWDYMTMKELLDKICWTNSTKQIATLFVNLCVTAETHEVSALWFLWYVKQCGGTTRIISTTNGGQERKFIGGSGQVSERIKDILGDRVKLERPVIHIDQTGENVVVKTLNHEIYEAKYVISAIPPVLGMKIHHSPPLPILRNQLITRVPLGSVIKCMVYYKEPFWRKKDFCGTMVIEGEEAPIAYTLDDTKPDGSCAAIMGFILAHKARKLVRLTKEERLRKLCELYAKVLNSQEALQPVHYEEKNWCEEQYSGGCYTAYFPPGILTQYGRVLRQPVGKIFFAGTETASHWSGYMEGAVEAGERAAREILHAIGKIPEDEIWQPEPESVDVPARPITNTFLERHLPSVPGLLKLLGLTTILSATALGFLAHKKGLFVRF

[2] = biological target: T1, Amine oxidase [flavin-containing] B; assay: Compound was evaluated for the reversibility test for the percentage inhibition of MAO B at 6.25 nM after the test at 12.5 nM
Method in brief: (§1)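 Rat brain crude mitochondrial fraction (1.94 mg protein/mL) preincubated 1 h at 37 °C with or without inhibitor at 6.25 or 12.5 nM. Then diluted 200-fold in 100 mM phosphate pH 7.4 with 100 μM PEA, held 4 h at 37 °C, pelleted, and washed 1 h in buffer without PEA. Assayed under standard conditions (PEA 1 min); percent inhibition vs control.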

[3] = biological target: T1, Amine oxidase [flavin-containing] B; assay: Ex-Vivo Time course of evaluation for the percentage inhibition of MAO-B for 1 hr at single dose 1500 mg/kg through oral gavage (p<0.001); assay type: organism-based; design: dose 1500 mg/kg, route oral
Method in brief: (§2)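 Fasted male Sprague-Dawley rats (150 g) dosed orally by gavage, drug suspended in Tween 80 plus 0.5% methylcellulose; vehicle controls. The 100 mg/kg arm was dosed daily for 9 days. Four rats per time point; brains frozen and homogenized in 0.1 M phosphate pH 7.4. Assayed at 37 °C with 8 μM [14C]PEA for 1 min; toluene/ethyl acetate extraction. Percent inhibition vs control, mean ± SEM.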

[4] = biological target: T1, Amine oxidase [flavin-containing] B; assay: Ex-Vivo Time course of evaluation for the percentage inhibition of MAO-B for 0.5 hr at single dose 1 mg/kg through oral gavage [p<0.01 (Bonferroni's test)]; assay type: organism-based; design: dose 1 mg/kg, route oral; method in brief: as §2
[5] = biological target: T1, Amine oxidase [flavin-containing] B; assay: Ex-Vivo Time course of evaluation for the percentage inhibition of MAO-B for 4 hr at single dose 1 mg/kg through oral gavage (p<0.001); assay type: organism-based; design: dose 1 mg/kg, route oral; method in brief: as §2
[6] = biological target: T2, Amine oxidase [flavin-containing] A (Rattus norvegicus, UniProt P21396); assay: In Vitro evaluation for the inhibitory activity on rat brain by MAO-A
T2 sequence (P21396 whole entry): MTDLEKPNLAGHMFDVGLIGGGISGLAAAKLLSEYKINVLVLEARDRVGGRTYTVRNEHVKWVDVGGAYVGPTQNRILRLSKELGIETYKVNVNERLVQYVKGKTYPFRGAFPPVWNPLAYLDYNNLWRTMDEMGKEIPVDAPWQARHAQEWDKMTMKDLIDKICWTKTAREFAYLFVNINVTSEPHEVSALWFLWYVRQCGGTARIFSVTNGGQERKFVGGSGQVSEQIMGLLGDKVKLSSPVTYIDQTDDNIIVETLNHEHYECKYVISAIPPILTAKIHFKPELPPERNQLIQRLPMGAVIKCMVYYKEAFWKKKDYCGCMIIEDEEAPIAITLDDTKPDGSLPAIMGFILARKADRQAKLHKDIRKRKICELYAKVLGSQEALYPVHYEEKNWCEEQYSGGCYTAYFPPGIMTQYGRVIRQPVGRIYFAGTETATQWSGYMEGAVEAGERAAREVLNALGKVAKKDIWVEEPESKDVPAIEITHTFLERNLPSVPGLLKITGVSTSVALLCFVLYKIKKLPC
Method in brief: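 Male Sprague-Dawley rat brain crude mitochondrial fraction, 0.195 mg protein/mL. Radiochemical assay at 37 °C, pH 7.4: MAO A with 10 μM [14C]5-HT, MAO B with 5 μM [14C]PEA. Drug preincubated 20 min with enzyme. […] Three experiments in duplicate.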

[7] = biological target: T1, Amine oxidase [flavin-containing] B; assay: Compound was evaluated for the time-dependence inhibition of MAO-B at 60 minutes preincubation periods
Method in brief: (§3)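 Male Sprague-Dawley rat brain crude mitochondrial fraction, MAO B. Drug preincubated with enzyme at 37 °C for 0, 20, 30 or 60 min, then radiochemical assay with 5 μM [14C]PEA at pH 7.4. IC50 read graphically from 9–12 concentrations; three experiments in duplicate.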

[8] = biological target: T1, Amine oxidase [flavin-containing] B; assay: Ex-Vivo Time course of evaluation for the percentage inhibition of MAO-B for 4 hr at single dose 5 mg/kg through oral gavage (p<0.001); assay type: organism-based; design: dose 5 mg/kg, route oral; method in brief: as §2
[9] = biological target: T2, Amine oxidase [flavin-containing] A; assay: Compound was evaluated for the time-dependence inhibition of MAO-A at 60 minutes of preincubated period. values are same with or without pre-incubation
[10] = biological target: T1, Amine oxidase [flavin-containing] B; assay: Compound was evaluated for the time-dependence inhibition of MAO-B at 0 minute pre-incubation periods; method in brief: as §3
[11] = biological target: T1, Amine oxidase [flavin-containing] B; assay: Ex-Vivo Time course of evaluation for the percentage inhibition of MAO-B for 24 hr at single dose 1 mg/kg through oral gavage (not significant Wilcoxom''s test); assay type: organism-based; design: dose 1 mg/kg, route oral; method in brief: as §2
[12] = biological target: T1, Amine oxidase [flavin-containing] B; assay: Ex-Vivo Time course of evaluation for the percentage inhibition of MAO-B for 0.5 hr at single dose 5 mg/kg through oral gavage (p<0.001); assay type: organism-based; design: dose 5 mg/kg, route oral; method in brief: as §2
[13] = biological target: T1, Amine oxidase [flavin-containing] B; assay: Compound was evaluated for the time-dependence inhibition of MAO-B at 30 minutes pre-incubation periods; method in brief: as §3
[14] = biological target: T1, Amine oxidase [flavin-containing] B; assay: Ex-Vivo Time course of evaluation for the percentage inhibition of MAO-B for 24 hr at single dose 100 mg/kg through oral gavage; assay type: organism-based; design: dose 100 mg/kg, route oral
[15] = biological target: T1, Amine oxidase [flavin-containing] B; assay: In vitro inhibitory activity on rat brain MAO-B.
Method in brief: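 Radiochemical assay at 37 °C, pH 7.4: MAO A with 10 μM [14C]5-HT, MAO B with 5 μM [14C]PEA. Drug preincubated 20 min with enzyme. Three experiments in duplicate.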

[16] = biological target: T1, Amine oxidase [flavin-containing] B; assay: Ex-Vivo Time course of evaluation for the percentage inhibition of MAO-B for 24 hr at single dose 1500 mg/kg through oral gavage; assay type: organism-based; design: dose 1500 mg/kg, route oral
[17] = biological target: T1, Amine oxidase [flavin-containing] B; assay: Ex-Vivo Time course of evaluation for the percentage inhibition of MAO-B for 24 hr at single dose 1500 mg/kg through oral gavage (p<0.001); assay type: organism-based; design: dose 1500 mg/kg, route oral; method in brief: as §2
[18] = biological target: T1, Amine oxidase [flavin-containing] B; assay: Compound was evaluated for the reversibility test for the percentage inhibition of MAO B at 6.25 nM after the test; method in brief: as §1
[19] = biological target: T1, Amine oxidase [flavin-containing] B; assay: Ex-Vivo Time course of evaluation for the percentage inhibition of MAO-B for 1 hr at single dose 100 mg/kg through oral gavage (p<0.001); assay type: organism-based; design: dose 100 mg/kg, route oral
[20] = biological target: T1, Amine oxidase [flavin-containing] B; assay: Ex-Vivo percentage inhibition of MAO-B after 24 hr single 5 mg/kg dose by oral gavage; assay type: organism-based; design: dose 5 mg/kg, route oral
Method in brief: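 Ex vivo oral gavage in fasted male Sprague-Dawley rats (Tween 80 / 0.5% methylcellulose), four rats per group. Brain homogenate taken 24 h after dosing. MAO B assayed with 8 μM [14C]PEA, 1 min at 37 °C; percent inhibition vs vehicle control.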

[21] = biological target: T1, Amine oxidase [flavin-containing] B; assay: Ex-Vivo Time course of evaluation for the percentage inhibition of MAO-B for 1 hr at single dose 1 mg/kg through oral gavage (p<0.001); assay type: organism-based; design: dose 1 mg/kg, route oral; method in brief: as §2
[22] = biological target: T1, Amine oxidase [flavin-containing] B; assay: Compound was evaluated for the reversibility test for the percentage inhibition of MAO B at 6.25 nM before the test
[23] = Selectivity for B form was estimated by the ratio of IC50 (MAO A) at 60 min to that of (MAO B)
[24] = biological target: T1, Amine oxidase [flavin-containing] B; assay: Ex-Vivo Time course of evaluation for the percentage inhibition of MAO-B for 24 hr at once-daily dose for 9 days 100 mg/kg through oral gavage (p<0.001)
[25] = biological target: T1, Amine oxidase [flavin-containing] B; assay: Ex-Vivo Time course of evaluation for the percentage inhibition of MAO-B for 1 hr at single dose 5 mg/kg through oral gavage (p<0.001); assay type: organism-based; design: dose 5 mg/kg, route oral; method in brief: as §2
[26] = biological target: T1, Amine oxidase [flavin-containing] B; assay: Compound was evaluated for the time-dependence inhibition of MAO-B at 20 minutes pre-incubation periods; method in brief: as §3

C#CCN(C)[C@H](C)Cc1ccccc1 [SELEGILINE]
inhibition at 0.00625 µM [1]: 21%
inhibition at 0.00625 µM [2]: 21%

N#CCCn1nc(-c2ccc(OCc3ccccc3)cc2)oc1=O
inhibition at 1500 mg/kg [3]: 91%
inhibition at 1 mg/kg [4]: 34%
inhibition at 1 mg/kg [5]: 75%
Inhibition [6]: 10%
IC50 [7]: 1.4 nM
inhibition at 5 mg/kg [8]: 83%
IC50 [9]: > 100000 nM
IC50 [10]: 25 nM
inhibition at 1 mg/kg [11]: 18%
inhibition at 5 mg/kg [12]: 69%
IC50 [13]: 2.2 nM
inhibition at 100 mg/kg [14]: 3%
IC50 [15]: 2.2 nM
inhibition at 1500 mg/kg [16]: 2%
inhibition at 1500 mg/kg [17]: 74%
inhibition at 0.00625 µM [18]: 102%
inhibition at 100 mg/kg [19]: 90%
inhibition at 5 mg/kg [20]: 18%
inhibition at 1 mg/kg [21]: 86%
inhibition at 0.00625 µM [22]: 35%
Selectivity [23]: > 71400
inhibition at 100 mg/kg [24]: 73%
inhibition at 5 mg/kg [25]: 87%
IC50 [26]: 2.7 nM
